The assay concerns the target T1, Adrenergic receptor alpha-1 (Rattus norvegicus, UniProt P15823+P23944+P43140).
T1 sequence (P15823 whole entry): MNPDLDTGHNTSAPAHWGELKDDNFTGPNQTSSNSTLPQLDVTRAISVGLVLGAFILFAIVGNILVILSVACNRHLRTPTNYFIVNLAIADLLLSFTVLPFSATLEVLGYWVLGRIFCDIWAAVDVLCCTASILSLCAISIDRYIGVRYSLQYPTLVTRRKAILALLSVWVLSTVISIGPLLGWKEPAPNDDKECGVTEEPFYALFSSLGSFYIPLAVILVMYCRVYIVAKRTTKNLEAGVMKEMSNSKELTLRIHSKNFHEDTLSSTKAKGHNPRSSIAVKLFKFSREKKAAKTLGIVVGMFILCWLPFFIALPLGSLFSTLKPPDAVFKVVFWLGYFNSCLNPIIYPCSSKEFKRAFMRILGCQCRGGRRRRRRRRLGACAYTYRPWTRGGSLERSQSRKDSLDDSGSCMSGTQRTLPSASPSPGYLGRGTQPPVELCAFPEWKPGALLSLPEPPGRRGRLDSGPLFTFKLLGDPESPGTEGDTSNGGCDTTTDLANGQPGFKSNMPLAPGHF
T1 sequence (P23944 whole entry): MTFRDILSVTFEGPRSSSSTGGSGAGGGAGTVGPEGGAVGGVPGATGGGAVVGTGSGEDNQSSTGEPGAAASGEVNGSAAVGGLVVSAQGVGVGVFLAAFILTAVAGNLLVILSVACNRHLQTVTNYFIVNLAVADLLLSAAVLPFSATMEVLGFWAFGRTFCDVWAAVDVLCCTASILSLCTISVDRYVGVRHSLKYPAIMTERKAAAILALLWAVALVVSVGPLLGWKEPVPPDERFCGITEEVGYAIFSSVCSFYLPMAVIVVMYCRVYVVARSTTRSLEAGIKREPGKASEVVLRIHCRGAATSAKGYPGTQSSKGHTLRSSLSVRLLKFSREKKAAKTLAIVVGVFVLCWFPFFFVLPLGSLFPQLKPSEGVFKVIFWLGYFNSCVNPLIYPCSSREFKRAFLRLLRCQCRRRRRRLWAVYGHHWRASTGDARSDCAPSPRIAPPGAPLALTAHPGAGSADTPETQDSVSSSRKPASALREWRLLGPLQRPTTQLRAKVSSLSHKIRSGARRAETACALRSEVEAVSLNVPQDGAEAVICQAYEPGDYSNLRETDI
T1 sequence (P43140 whole entry): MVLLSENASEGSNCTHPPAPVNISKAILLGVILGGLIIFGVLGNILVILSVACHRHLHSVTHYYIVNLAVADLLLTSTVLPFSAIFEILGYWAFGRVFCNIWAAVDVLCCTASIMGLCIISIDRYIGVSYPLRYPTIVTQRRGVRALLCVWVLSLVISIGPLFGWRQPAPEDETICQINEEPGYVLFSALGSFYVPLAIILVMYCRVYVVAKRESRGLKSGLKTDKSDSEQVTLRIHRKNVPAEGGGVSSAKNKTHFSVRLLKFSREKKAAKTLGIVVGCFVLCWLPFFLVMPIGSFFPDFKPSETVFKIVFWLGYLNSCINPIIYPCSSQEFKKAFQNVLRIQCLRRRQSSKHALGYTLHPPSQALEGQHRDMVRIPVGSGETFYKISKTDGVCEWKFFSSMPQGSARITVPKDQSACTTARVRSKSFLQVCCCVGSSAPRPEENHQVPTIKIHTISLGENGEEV
The experiment in a line: Inhibition of saturable binding of [3H]prazosin to alpha-1 adrenergic receptor in rat cerebral cortical membranes. It counts as cell membranes, Membrane. In short, it runs like this:
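Rat cerebral cortical membranes were used as the α1 site source and labelled with [³H]prazosin. Compounds displaced saturable binding. Ki (nM) was defined as the concentration inhibiting saturable binding by 50%.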

The structures appear in SMILES notation.

As to `c1ccc(CN2c3ccccc3CC2C2=NCCN2)cc1` (stereo unspecified), the Ki turned out to be 17.5 nM.

(Values after ChEMBL document CHEMBL1124112, “Indoline analogues of idazoxan: potent alpha 2-antagonists and alpha 1-agonists” (J Med Chem, 1988).)
